According to ChEMBL document CHEMBL1138529, “Efficacy, pharmacokinetics, and metabolism of tetrahydroquinoline inhibitors of Plasmodium falciparum protein farnesyltransferase” (Antimicrob Agents Chemother, 2007):

Assays:
[1] = Permeability from apical to basolateral side in human Caco-2 cells; format: ADME, cell-based; conditions: read-out: permeability
[2] = AUC in Sprague-Dawley rat at 50 mg/kg, po; format: ADME, organism-based; parameters: dose 50 mg/kg, route oral; conditions: plasma
Summary of the method: (§1)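 Three female BALB/c mice (lines for mice, 8–10 weeks) or three female Sprague-Dawley rats (10–12 weeks) per group; 50 mg/kg oral gavage in 3% EtOH-7% Tween 80-90% normal saline. Plasma sampled at set times (tail bleed in mice, saphenous vein in rats), extracted with acetonitrile plus internal standard, quantified by LC/MS; AUC as mean of three animals.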

[3] = Cmax in Sprague-Dawley rat at 50 mg/kg, po; format: ADME, organism-based; parameters: dose 50 mg/kg, route oral; conditions: in vivo
Summary of the method: (§2)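 50 mg/kg by oral gavage in 3% EtOH-7% Tween 80-90% normal saline to groups of three females (BALB/c mice, 8–10 weeks, tail bleed; Sprague-Dawley rats, 10–12 weeks, saphenous vein). Plasma extracted with acetonitrile/internal standard, LC/MS; means of three animals. Oral elimination half-life depends on absorption rate as well as elimination.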

[4] = Inhibition of Plasmodium falciparum protein farnesyltransferase by SPA method
Plasmodium falciparum = experiment: Antiplasmodial activity against Plasmodium falciparum by [3H]hypoxanthine uptake; format: functional; conditions: read-out: ED50 (the source's name)
Summary of the method: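 Asynchronous P. falciparum (3D7 or K1) in RPMI 1640 with 20% heat-inactivated human A+ plasma, 0.5% parasitemia and 0.5% hematocrit; compound serially diluted, top final 5 μM, 48 h at 37°C under 5% CO2/5% O2/90% N2, then [8-3H]hypoxanthine 0.3 μCi added for 24 h.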

Mus musculus [5] = experiment: Toxicity in BALB/c mouse at 50 mg/kg, po; format: organism-based; parameters: dose 50 mg/kg, route oral; conditions: in vivo
Rattus norvegicus = experiment: Toxicity in Sprague-Dawley rat at 50 mg/kg, po; format: organism-based; parameters: dose 50 mg/kg, route oral; conditions: in vivo
Summary of the method: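 Female Sprague-Dawley rats, 10-12 weeks, three per group. 50 mg/kg oral gavage in 3% EtOH-7% Tween 80-90% normal saline. Saphenous vein plasma sampled over time, and animals observed for adverse reactions.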

[6] = Metabolic stability in mouse liver microsomes; format: ADME, Microsome
Summary of the method: (§3)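 Pooled female liver microsomes at 0.5 mg/ml in 0.1 M potassium phosphate pH 7.4, 3 mM MgCl2, 1 mM EDTA, with NADPH regenerating system (1 mM NADP+, 5 mM glucose-6-phosphate, 1 U/ml G6PDH). Preincubated 10 min at 37°C, then compound added to 1 μM final. Time points quenched with 3 volumes acetonitrile plus internal standard; parent quantified by LC/MS; half-life reported.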

[7] = AUC in BALB/c mouse at 50 mg/kg, po; format: ADME, organism-based; parameters: dose 50 mg/kg, route oral; conditions: plasma; summary of the method: as §1
[8] = Cmax in BALB/c mouse at 50 mg/kg, po; format: ADME, organism-based; parameters: dose 50 mg/kg, route oral; conditions: in vivo; summary of the method: as §2
[9] = Elimination half life in BALB/c mouse at 50 mg/kg, po; format: ADME, organism-based; parameters: dose 50 mg/kg, route oral; conditions: in vivo, read-out: beta t1/2; summary of the method: as §2
[10] = Metabolic stability in rat liver microsomes; format: ADME, Microsome; summary of the method: as §3
[11] = Elimination half life in Sprague-Dawley rat at 50 mg/kg, po; format: ADME, organism-based; parameters: dose 50 mg/kg, route oral; conditions: in vivo, read-out: beta t1/2; summary of the method: as §2
[12] = Permeability from basolateral to apical side in human Caco-2 cells; format: ADME, cell-based; conditions: read-out: permeability
Summary of the method: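 Caco-2 clone TC7 grown on laminin-coated porous inserts and used 19-21 days after seeding; integrity checked by TEER and [3H]mannitol flux. Monolayers equilibrated 30 min at 37°C in HBSS/5 mM HEPES pH 7.4. Compound at 50 μM final added to basolateral donor side. Apical receiver sampled at 60 min, 37°C with shaking; LC/MS; Papp calculated from 60-min concentrations.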

Mus musculus [13] = experiment: Plasma concentration in BALB/c mouse at 50 mg/kg, po; format: ADME, organism-based; parameters: dose 50 mg/kg, route oral; conditions: in vivo
Summary of the method: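 Female BALB/c mice, 8-10 weeks, three per group. Single 50 mg/kg oral gavage in 3% EtOH-7% Tween 80-90% normal saline. Plasma collected by tail bleed at set times, frozen at −20°C, acetonitrile-extracted with internal standard, quantified by LC/MS.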

Papp A→B [1] | AUC [2] | Cmax [3] | IC50 [4] | EC50 (Plasmodium falciparum) | half-life [6] | AUC [7] | Cmax [8] | half-life [9] | half-life [10] | half-life [11] | Papp B→A [12] | concentration (Mus musculus [13]) | SMILES | Activity (Mus musculus [5]) | Activity (Rattus norvegicus)
1 ×10⁻⁶ cm/s | 10.9 µM·h | 4.5 µM | 0.5 nM | 16 nM |  |  |  |  |  |  |  |  | Cn1cncc1CN1CC(N(CC2CCN(C(=O)OCc3ccccc3)CC2)S(=O)(=O)c2ccccn2)Cc2cc(C#N)ccc21 (stereo not given) | Non-toxic | Non-toxic
 | 13.5 µM·h | 4.1 µM |  |  | 1.63 h | 15.7 µM·h | 5 µM | 1.47 h | 2.75 h | 1.77 h |  |  | Cn1cnc(S(=O)(=O)N(CC(=O)NC(C)(C)C)C2Cc3cc(-c4ccccc4)ccc3N(Cc3cncn3C)C2)c1 (stereo not given) |  | Non-toxic
1.6 ×10⁻⁶ cm/s |  |  |  |  |  |  |  |  |  |  | 73.3 ×10⁻⁶ cm/s | 5.7 µM | Cn1cncc1CN1CC(N(Cc2ccccn2)S(=O)(=O)c2ccccn2)Cc2cc(C#N)ccc21 (stereo not given) | Non-toxic | 
